Assay results from ChEMBL document CHEMBL1157638, “Fluorescent epigenetic small molecule induces expression of the tumor suppressor ras-association domain family 1A and inhibits human prostate xenograft” (J Med Chem, 2010).
Calls of active or inactive are those of the source. No cut-off for these calls is given here.

Tests used:
[1] = test system: SNB-19; assay: Growth inhibition of human SNB19 cells assessed as cell growth at 1 nM relative to untreated control; type: functional; settings: read-out: Activity
[2] = test system: HL-60(TB); assay: Growth inhibition of human HL-60(TB) cells; type: functional; settings: read-out: LC50 (the source's name)
[3] = test system: HT-29; assay: Growth inhibition of human HT-29 cells assessed as cell growth at 100 nM relative to untreated control; type: functional; settings: read-out: Activity
[4] = test system: MDA-MB-231; assay: Growth inhibition of human MDA-MB-231 cells assessed as cell growth at 1 uM relative to untreated control; type: functional; settings: read-out: Activity
[5] = test system: NCI-H322M; assay: Growth inhibition of human NCI-H322M cells assessed as cell growth at 10 nM relative to untreated control; type: functional; settings: read-out: Activity
[6] = test system: RXF 393; assay: Growth inhibition of human RXF393 cells assessed as cell growth at 100 nM relative to untreated control; type: functional; settings: read-out: Activity
[7] = test system: LOX IMVI; assay: Growth inhibition of human LOXIMVI cells assessed as cell growth at 10 uM relative to untreated control; type: functional; settings: read-out: Activity
[8] = test system: SNB-75; assay: Growth inhibition of human SNB75 cells assessed as cell growth at 10 nM relative to untreated control; type: functional; settings: read-out: Activity
[9] = Therapeutic index, ratio of toxic dose in BALB/c mouse to antitumor dose in human PC3 cells xenografted BALB/c mouse; type: cell-based, PC-3; settings: in vivo, read-out: TI
[10] = test system: UACC-62; assay: Growth inhibition of human UACC62 cells assessed as cell growth at 1 uM relative to untreated control; type: functional; settings: read-out: Activity
[11] = test system: NCI-H460; assay: Growth inhibition of human NCI-H460 cells assessed as cell growth at 10 nM relative to untreated control; type: functional; settings: read-out: Activity
[12] = Growth inhibition of human Hs 578T cells assessed as cell growth at 10 uM relative to untreated control; type: functional; settings: read-out: Activity
[13] = test system: OVCAR-8; assay: Growth inhibition of human OVCAR8 cells assessed as cell growth at 10 uM relative to untreated control; type: functional; settings: read-out: Activity
[14] = test system: TK-10; assay: Growth inhibition of human TK10 cells assessed as cell growth at 100 nM relative to untreated control; type: functional; settings: read-out: Activity
[15] = test system: KM12; assay: Growth inhibition of human KM12 cells assessed as cell growth at 10 uM relative to untreated control; type: functional; settings: read-out: Activity
[16] = Growth inhibition of human […] cells; type: functional
[17] = test system: HOP-62; assay: Growth inhibition of human HOP62 cells assessed as cell growth at 100 nM relative to untreated control; type: functional; settings: read-out: Activity
Summary of the method: (§1)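 Run externally at the National Cancer Institute as a 59-cell-line panel screen, with concentrations up to 100 μM. Growth was scored relative to control, where negative growth or total cell kill was possible. Data are in the Supporting Information.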

[18] = test system: SF-539; assay: Growth inhibition of human SF539 cells assessed as cell growth at 10 uM relative to untreated control; type: functional; settings: read-out: Activity
[19] = test system: UACC-257; assay: Growth inhibition of human UACC257 cells assessed as cell growth at 1 uM relative to untreated control; type: functional; settings: read-out: Activity
[20] = test system: SNB-19; assay: Growth inhibition of human SNB19 cells assessed as cell growth at 100 nM relative to untreated control; type: functional; settings: read-out: Activity
[21] = test system: TK-10; assay: Growth inhibition of human TK10 cells assessed as cell growth at 10 nM relative to untreated control; type: functional; settings: read-out: Activity
[22] = test system: OVCAR-3; assay: Growth inhibition of human OVCAR-3 cells; type: functional; settings: read-out: LC50 (the source's name)
[23] = test system: HCT-116; assay: Growth inhibition of human HCT116 cells; type: functional; summary of the method: as §1
[24] = test system: LOX IMVI; assay: Growth inhibition of human LOXIMVI cells assessed as cell growth at 1 nM relative to untreated control; type: functional; settings: read-out: Activity
[25] = Growth inhibition of human Hs 578T cells assessed as cell growth at 10 nM relative to untreated control; type: functional; settings: read-out: Activity
[26] = test system: A498; assay: Growth inhibition of human A498 cells assessed as cell growth at 10 nM relative to untreated control; type: functional; settings: read-out: Activity
[27] = test system: OVCAR-4; assay: Growth inhibition of human OVCAR4 cells; type: functional
[28] = test system: COLO 205; assay: Growth inhibition of human COLO205 cells assessed as cell growth at 10 nM relative to untreated control; type: functional; settings: read-out: Activity
[29] = test system: OVCAR-3; assay: Growth inhibition of human OVCAR-3 cells assessed as cell growth at 1 uM relative to untreated control; type: functional; settings: read-out: Activity
[30] = test system: MDA-MB-231; assay: Growth inhibition of human MDA-MB-231 cells; type: functional
[31] = test system: A498; assay: Growth inhibition of human A498 cells assessed as cell growth at 1 uM relative to untreated control; type: functional; settings: read-out: Activity
[32] = test system: 786-0; assay: Growth inhibition of human 786-0 cells assessed as cell growth at 10 nM relative to untreated control; type: functional; settings: read-out: Activity
[33] = test system: COLO 205; assay: Growth inhibition of human COLO205 cells assessed as cell growth at 100 nM relative to untreated control; type: functional; settings: read-out: Activity; summary of the method: as §1
[34] = test system: ACHN; assay: Growth inhibition of human ACHN cells assessed as cell growth at 10 uM relative to untreated control; type: functional; settings: read-out: Activity
[35] = test system: NCI-H322M; assay: Growth inhibition of human NCI-H322M cells assessed as cell growth at 10 uM relative to untreated control; type: functional; settings: read-out: Activity
[36] = test system: EKVX; assay: Growth inhibition of human EKVX cells assessed as cell growth at 1 uM relative to untreated control; type: functional; settings: read-out: Activity; summary of the method: as §1
[37] = test system: Malme-3M; assay: Growth inhibition of human MALME-3M cells assessed as cell growth at 10 nM relative to untreated control; type: functional; settings: read-out: Activity
[38] = test system: SF-268; assay: Growth inhibition of human SF268 cells; type: functional
[39] = test system: KM12; assay: Growth inhibition of human KM12 cells assessed as cell growth at 10 nM relative to untreated control; type: functional; settings: read-out: Activity
[40] = target: DNA (cytosine-5)-methyltransferase 3A (Homo sapiens) (UniProt Q9Y6K1); assay: Binding affinity to DNMT3a in human PC3 cells cytoplasm at 5 uM after 6 hrs by antibody staining; type: cell-based; settings: PC-3
Chain of DNA (cytosine-5)-methyltransferase 3A (Homo sapiens) (Q9Y6K1 whole entry, looked up): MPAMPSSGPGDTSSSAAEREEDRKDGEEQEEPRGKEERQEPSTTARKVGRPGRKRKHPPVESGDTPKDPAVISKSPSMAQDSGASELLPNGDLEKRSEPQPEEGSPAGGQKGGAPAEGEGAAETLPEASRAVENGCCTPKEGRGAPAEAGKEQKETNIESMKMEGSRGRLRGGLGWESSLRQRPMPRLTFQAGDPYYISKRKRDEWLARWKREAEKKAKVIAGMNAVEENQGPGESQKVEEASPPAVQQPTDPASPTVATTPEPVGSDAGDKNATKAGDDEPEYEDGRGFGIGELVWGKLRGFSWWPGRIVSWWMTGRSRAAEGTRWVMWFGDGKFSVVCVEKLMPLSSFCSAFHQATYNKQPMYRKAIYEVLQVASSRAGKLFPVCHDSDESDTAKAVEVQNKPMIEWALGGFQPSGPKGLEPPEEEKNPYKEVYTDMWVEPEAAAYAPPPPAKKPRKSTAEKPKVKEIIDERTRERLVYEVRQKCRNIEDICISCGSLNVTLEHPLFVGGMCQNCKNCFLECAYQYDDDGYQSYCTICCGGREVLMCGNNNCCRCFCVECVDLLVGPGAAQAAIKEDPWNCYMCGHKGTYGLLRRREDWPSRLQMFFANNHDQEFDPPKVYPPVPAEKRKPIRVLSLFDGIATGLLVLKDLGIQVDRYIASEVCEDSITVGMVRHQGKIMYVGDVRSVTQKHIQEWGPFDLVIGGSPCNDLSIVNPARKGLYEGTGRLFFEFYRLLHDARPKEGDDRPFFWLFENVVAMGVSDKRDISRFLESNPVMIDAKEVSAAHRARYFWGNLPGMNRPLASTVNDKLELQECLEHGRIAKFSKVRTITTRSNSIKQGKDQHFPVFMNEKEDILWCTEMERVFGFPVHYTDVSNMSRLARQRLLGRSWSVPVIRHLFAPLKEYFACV
Summary of the method: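 PC-3 cells were plated overnight on fibronectin/[…]-coated slides and treated with 5 μM compound or DMSO for 1-6 h. Cells were PBS-washed, fixed in 4% formaldehyde, and stained with propidium iodide (nuclei) and anti-DNMT3a or anti-DNMT3b antibody. The compound was excited at 725 nm by multiphoton laser and imaged through a 500-550 nm filter by confocal microscopy.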

[41] = test system: OVCAR-4; assay: Growth inhibition of human OVCAR4 cells assessed as cell growth at 10 nM relative to untreated control; type: functional; settings: read-out: Activity
[42] = test system: K562; assay: Growth inhibition of human K562 cells assessed as cell growth at 100 nM relative to untreated control; type: functional; settings: read-out: Activity
[43] = test system: K562; assay: Growth inhibition of human K562 cells assessed as cell growth at 10 nM relative to untreated control; type: functional; settings: read-out: Activity
[44] = test system: SF-295; assay: Growth inhibition of human SF295 cells assessed as cell growth at 10 nM relative to untreated control; type: functional; settings: read-out: Activity
[45] = test system: PC-3; assay: Growth inhibition of human PC3 cells assessed as cell growth at 10 nM relative to untreated control; type: functional; settings: read-out: Activity
[46] = test system: COLO 205; assay: Growth inhibition of human COLO205 cells assessed as cell growth at 1 uM relative to untreated control; type: functional; settings: read-out: Activity
[47] = read-out: LC50 (the source's name)

Structure (SMILES): COc1ccc2c(c1)[nH]c1c(C)c(OS(=O)(=O)c3cccc4c(N(C)C)cccc34)ccc12
- growth at 0.001 µM [1]: 97%
- CC50 [2]: > 100 µM
- growth at 0.1 µM [3]: 96%
- growth at 1 µM [4]: 49%
- growth at 0.01 µM [5]: 94%
- growth at 0.1 µM [6]: 100%
- growth at 10 µM [7]: 14%
- growth at 0.01 µM [8]: 118%
- selectivity ratio [9]: > 55
- growth at 1 µM [10]: 28%
- growth at 0.01 µM [11]: 101%
- growth at 10 µM [12]: -1%
- growth at 10 µM [13]: 24%
- growth at 0.1 µM [14]: 107%
- growth at 10 µM [15]: 6%
- GI50 [16]: 2.84 µM
- TGI [16]: 24 µM
- CC50 [16, 47]: > 100 µM
- growth at 0.1 µM [17]: 106%
- growth at 10 µM [18]: -32%
- growth at 1 µM [19]: 51%
- growth at 0.1 µM [20]: 88%
- growth at 0.01 µM [21]: 94%
- CC50 [22]: > 100 µM
- GI50 [23]: 4.38 µM
- TGI [23]: > 100 µM
- CC50 [23, 47]: > 100 µM
- growth at 0.001 µM [24]: 95%
- growth at 0.01 µM [25]: 103%
- growth at 0.01 µM [26]: 83%
- GI50 [27]: 7.4 µM
- TGI [27]: > 100 µM
- CC50 [27, 47]: > 100 µM
- growth at 0.01 µM [28]: 94%
- growth at 1 µM [29]: -35%
- GI50 [30]: 9.3 µM
- TGI [30]: > 100 µM
- CC50 [30, 47]: > 100 µM
- growth at 1 µM [31]: 15%
- growth at 0.01 µM [32]: 103%
- growth at 0.1 µM [33]: 95%
- growth at 10 µM [34]: 21%
- growth at 10 µM [35]: 34%
- growth at 1 µM [36]: 35%
- growth at 0.01 µM [37]: 89%
- GI50 [38]: 75.1 µM
- TGI [38]: > 100 µM
- CC50 [38, 47]: > 100 µM
- growth at 0.01 µM [39]: 102%
- Activity [40]: inactive
- growth at 0.01 µM [41]: 92%
- growth at 0.1 µM [42]: 91%
- growth at 0.01 µM [43]: 98%
- growth at 0.01 µM [44]: 93%
- growth at 0.01 µM [45]: 100%
- growth at 1 µM [46]: 23%
